pEC50: −log10 of the molar value. Converted amounts (≈) assume the structure as drawn.
Tests used:
CCRF-CEM = assay: In vitro antitumor activity against human lymphoblastic leukemia cells.; type: functional; details: read-out: ID50 (the source's name)
Outline: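 Human lymphoblastic leukemia CCRF-CEM cells grown in suspension culture; growth inhibition in vitro; ID50 (ng/mL) reported as the 50% inhibitory dose.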

P388 [1] = assay: Median survival time of the P388 cells implanted CDF1 male mice in vivo; type: functional, Mus musculus
Outline: (§1)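 CDF1 male mice, groups of seven, given 10^6 P388 cells ip on day 0; drug ip in 5% DMSO–saline on days 1, 5 and 9; controls received vehicle; range of doses tested, optimal nontoxic dose listed; median survival time; %ILS = (treated − control)/control × 100; average of two or more experiments.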

P388 [2] = assay: Optimal dose for antitumor activity was measured in P388 cells of CDF1 male mice in vivo; type: functional, Mus musculus; outline: as §1
P388 [3] = assay: Concentration required for 50% inhibition of incorporation of labeled uridine by P388 cells for the synthesis of RNA (in vitro); type: functional; details: Mus musculus, read-out: ED50 (the source's name)
P388 [4] = assay: Concentration required for 50% inhibition of incorporation of labeled thymidine by p388 cells for synthesis of DNA (in vitro); type: functional; details: Mus musculus, read-out: ED50 (the source's name)
P388 [5] = assay: Percent of increased life span of P388 cells implanted CDF1 male mice; type: functional, Mus musculus; outline: as §1
Bos taurus = species on record: Bos taurus; assay: Thermal denaturation (deltaTm) of compound against calf thymus DNA was measured; type: ADME; details: cattle, in vitro
Outline: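 Calf thymus DNA (MW 100 000–500 000) in 0.01 M phosphate, 5 × 10^-3 M EDTA, pH 7.0; drug 7 × 10^-4 M, DNA nucleotide 7 × 10^-3 M; 259 nm absorbance read at 0.25–1.0 °C steps; Tm taken at 50% hyperchromicity; ΔTm = complex Tm minus DNA Tm.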

| SMILES | IC50 (CCRF-CEM) | MST (P388 [1]) | Optimal dose (P388 [2]) | pEC50 (P388 [3]) | pEC50 (P388 [4]) | ILS (P388 [5]) | Delta Tm (Bos taurus) |
| --- | --- | --- | --- | --- | --- | --- | --- |
| CCCNc1c(C(=O)N[C@@H]2C(=O)N[C@H](C(C)C)C(=O)N3CCC[C@H]3C(=O)N(C)CC(=O)N(C)[C@@H](C(C)C)C(=O)O[C@@H]2C)c2nc3c(C(=O)N[C@@H]4C(=O)N[C@H](C(C)C)C(=O)N5CCC[C@H]5C(=O)N(C)CC(=O)N(C)[C@@H](C(C)C)C(=O)O[C@@H]4C)ccc(C)c3oc-2c(C)c1=O | 0.45 µg/mL (≈ 0.347 µM) | 17 days | 1200 µg/kg | 5.74 | < 5.26 | 55% |  |
| Cc1c2oc3c(C)c(OCc4ccc(Cl)cc4)cc(C(=O)N[C@@H]4C(=O)N[C@H](C(C)C)C(=O)N5CCC[C@H]5C(=O)N(C)CC(=O)N(C)[C@@H](C(C)C)C(=O)O[C@@H]4C)c3nc-2c(C(=O)N[C@@H]2C(=O)N[C@H](C(C)C)C(=O)N3CCC[C@H]3C(=O)N(C)CC(=O)N(C)[C@@H](C(C)C)C(=O)O[C@@H]2C)c(N)c1=O | 0.5 µg/mL (≈ 0.358 µM) | 16 days | 450 µg/kg |  |  | 52% |  |
| Cc1c2oc3c(C)c(O)c(N)c(C(=O)N[C@@H]4C(=O)N[C@H](C(C)C)C(=O)N5CCC[C@H]5C(=O)N(C)CC(=O)N(C)[C@@H](C(C)C)C(=O)O[C@@H]4C)c3nc-2c(C(=O)N[C@@H]2C(=O)N[C@H](C(C)C)C(=O)N3CCC[C@H]3C(=O)N(C)CC(=O)N(C)[C@@H](C(C)C)C(=O)O[C@@H]2C)c/c1=N/Cc1cccc(Oc2ccccc2)c1 |  |  |  | 6.15 | 5.82 |  |  |
| Cc1c2oc3c(C)c(OC(=O)c4ccc5ccccc5c4)cc(C(=O)N[C@@H]4C(=O)N[C@H](C(C)C)C(=O)N5CCC[C@H]5C(=O)N(C)CC(=O)N(C)[C@@H](C(C)C)C(=O)O[C@@H]4C)c3nc-2c(C(=O)N[C@@H]2C(=O)N[C@H](C(C)C)C(=O)N3CCC[C@H]3C(=O)N(C)CC(=O)N(C)[C@@H](C(C)C)C(=O)O[C@@H]2C)c(N)c1=O |  | 18 days | 900 µg/kg |  |  | 71% |  |
| Cc1c2oc3c(C)c(OC(=O)c4ccccc4)cc(C(=O)N[C@@H]4C(=O)N[C@H](C(C)C)C(=O)N5CCC[C@H]5C(=O)N(C)CC(=O)N(C)[C@@H](C(C)C)C(=O)O[C@@H]4C)c3nc-2c(C(=O)N[C@@H]2C(=O)N[C@H](C(C)C)C(=O)N3CCC[C@H]3C(=O)N(C)CC(=O)N(C)[C@@H](C(C)C)C(=O)O[C@@H]2C)c(N)c1=O | 2.5 µg/mL (≈ 1.82 µM) | 20 days | 750 µg/kg |  |  | 91% |  |
| CCCCNc1c(C(=O)N[C@@H]2C(=O)N[C@H](C(C)C)C(=O)N3CCC[C@H]3C(=O)N(C)CC(=O)N(C)[C@@H](C(C)C)C(=O)O[C@@H]2C)c2nc3c(C(=O)N[C@@H]4C(=O)N[C@H](C(C)C)C(=O)N5CCC[C@H]5C(=O)N(C)CC(=O)N(C)[C@@H](C(C)C)C(=O)O[C@@H]4C)ccc(C)c3oc-2c(C)c1=O | 0.95 µg/mL (≈ 0.724 µM) | 15 days | 900 µg/kg |  |  | 36% |  |
| CCCCOc1cc(C(=O)N[C@@H]2C(=O)N[C@H](C(C)C)C(=O)N3CCC[C@H]3C(=O)N(C)CC(=O)N(C)[C@@H](C(C)C)C(=O)O[C@@H]2C)c2nc3c(C(=O)N[C@@H]4C(=O)N[C@H](C(C)C)C(=O)N5CCC[C@H]5C(=O)N(C)CC(=O)N(C)[C@@H](C(C)C)C(=O)O[C@@H]4C)c(N)c(=O)c(C)c-3oc2c1C |  | 14 days | 750 µg/kg | 6.11 | 4.95 | 33% |  |
| Cc1c2oc3c(C)c(O)c(N)c(C(=O)N[C@@H]4C(=O)N[C@H](C(C)C)C(=O)N5CCC[C@H]5C(=O)N(C)CC(=O)N(C)[C@@H](C(C)C)C(=O)O[C@@H]4C)c3nc-2c(C(=O)N[C@@H]2C(=O)N[C@H](C(C)C)C(=O)N3CCC[C@H]3C(=O)N(C)CC(=O)N(C)[C@@H](C(C)C)C(=O)O[C@@H]2C)c/c1=N/Cc1ccco1 |  |  |  | 6.09 | 5.61 |  |  |
| Cc1c2oc3c(C)c(O)c(N)c(C(=O)N[C@@H]4C(=O)N[C@H](C(C)C)C(=O)N5CCC[C@H]5C(=O)N(C)CC(=O)N(C)[C@@H](C(C)C)C(=O)O[C@@H]4C)c3nc-2c(C(=O)N[C@@H]2C(=O)N[C@H](C(C)C)C(=O)N3CCC[C@H]3C(=O)N(C)CC(=O)N(C)[C@@H](C(C)C)C(=O)O[C@@H]2C)c/c1=N/Cc1ccc[nH]1 |  |  |  | 6.74 | 6.43 |  |  |
| Cc1c2oc3c(C)c(O)c(N)c(C(=O)N[C@@H]4C(=O)N[C@H](C(C)C)C(=O)N5CCC[C@H]5C(=O)N(C)CC(=O)N(C)[C@@H](C(C)C)C(=O)O[C@@H]4C)c3nc-2c(C(=O)N[C@@H]2C(=O)N[C@H](C(C)C)C(=O)N3CCC[C@H]3C(=O)N(C)CC(=O)N(C)[C@@H](C(C)C)C(=O)O[C@@H]2C)c/c1=N/Cc1ccccc1 |  |  |  | 5.85 | 5.57 |  |  |
| Cc1c2oc3c(C)ccc(C(=O)N[C@@H]4C(=O)N[C@H](C(C)C)C(=O)N5CCC[C@H]5C(=O)N(C)CC(=O)N(C)[C@@H](C(C)C)C(=O)O[C@@H]4C)c3nc-2c(C(=O)N[C@@H]2C(=O)N[C@H](C(C)C)C(=O)N3CCC[C@H]3C(=O)N(C)CC(=O)N(C)[C@@H](C(C)C)C(=O)O[C@@H]2C)c(NCCCCCCCCN)c1=O | 0.31 µg/mL (≈ 0.224 µM) | 14 days | 1800 µg/kg |  |  | 27% |  |
| Cc1c2oc3c(C)c(OCc4ccc([N+](=O)[O-])cc4)cc(C(=O)N[C@@H]4C(=O)N[C@H](C(C)C)C(=O)N5CCC[C@H]5C(=O)N(C)CC(=O)N(C)[C@@H](C(C)C)C(=O)O[C@@H]4C)c3nc-2c(C(=O)N[C@@H]2C(=O)N[C@H](C(C)C)C(=O)N3CCC[C@H]3C(=O)N(C)CC(=O)N(C)[C@@H](C(C)C)C(=O)O[C@@H]2C)c(N)c1=O | 0.5 µg/mL (≈ 0.355 µM) | 14 days | 600 µg/kg |  |  | 33% |  |
| Cc1c2oc3c(C)c(OCc4ccc(Cl)c(Cl)c4)cc(C(=O)N[C@@H]4C(=O)N[C@H](C(C)C)C(=O)N5CCC[C@H]5C(=O)N(C)CC(=O)N(C)[C@@H](C(C)C)C(=O)O[C@@H]4C)c3nc-2c(C(=O)N[C@@H]2C(=O)N[C@H](C(C)C)C(=O)N3CCC[C@H]3C(=O)N(C)CC(=O)N(C)[C@@H](C(C)C)C(=O)O[C@@H]2C)c(N)c1=O |  | 19 days | 500 µg/kg |  |  | 81% |  |
| Cc1c2oc3c(C)c(O)c(N)c(C(=O)N[C@@H]4C(=O)N[C@H](C(C)C)C(=O)N5CCC[C@H]5C(=O)N(C)CC(=O)N(C)[C@@H](C(C)C)C(=O)O[C@@H]4C)c3nc-2c(C(=O)N[C@@H]2C(=O)N[C@H](C(C)C)C(=O)N3CCC[C@H]3C(=O)N(C)CC(=O)N(C)[C@@H](C(C)C)C(=O)O[C@@H]2C)cc1=N |  |  |  | 7.09 | 5.91 |  |  |
| Cc1c2oc3c(C)c(O)c(N)c(C(=O)N[C@@H]4C(=O)N[C@H](C(C)C)C(=O)N5CCC[C@H]5C(=O)N(C)CC(=O)N(C)[C@@H](C(C)C)C(=O)O[C@@H]4C)c3nc-2c(C(=O)N[C@@H]2C(=O)N[C@H](C(C)C)C(=O)N3CCC[C@H]3C(=O)N(C)CC(=O)N(C)[C@@H](C(C)C)C(=O)O[C@@H]2C)c/c1=N/Cc1ccc(Cl)c(Cl)c1 |  |  |  |  |  |  | 7 |
| CCCCCCOc1cc(C(=O)N[C@@H]2C(=O)N[C@H](C(C)C)C(=O)N3CCC[C@H]3C(=O)N(C)CC(=O)N(C)[C@@H](C(C)C)C(=O)O[C@@H]2C)c2nc3c(C(=O)N[C@@H]4C(=O)N[C@H](C(C)C)C(=O)N5CCC[C@H]5C(=O)N(C)CC(=O)N(C)[C@@H](C(C)C)C(=O)O[C@@H]4C)c(N)c(=O)c(C)c-3oc2c1C |  |  |  |  |  |  | 1 |

Source: ChEMBL document CHEMBL1121923, “N2- and C-7 substituted actinomycin D analogues: synthesis, DNA-binding affinity, and biochemical and biological properties. Structure-activity relationship” (J Med Chem, 1981)
